From ChEMBL document CHEMBL3593207, “Imidazole clubbed 1,3,4-oxadiazole derivatives as potential antifungal agents” (2015)

What was measured:
Type in all cases: functional
Candida tropicalis [1] = test: Antifungal activity against Candida tropicalis ATCC 750 by broth microdilution assay
Procedure, shortened: (§1)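 CLSI M27-A3 broth microdilution. Compounds diluted to 1 mg/ml in 1% DMSO. Fluconazole (1 mg/ml) served as positive control, 1% DMSO as vehicle control, with media and culture controls. Triplicate at each concentration, repeated thrice. Inocula came from YPDA stocks subcultured in broth for 48 h at 37 °C.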

Candida tropicalis [2] = test: Antifungal activity against clinical isolates of Candida tropicalis 2029 by broth microdilution assay; procedure, shortened: as §1
Candida tropicalis [3] = test: Antifungal activity against clinical isolates of Candida tropicalis 2356 by broth microdilution assay; procedure, shortened: as §1
Candida albicans [4] = test: Antifungal activity against clinical isolates of Candida albicans 2367 by broth microdilution assay; procedure, shortened: as §1
Candida albicans [5] = test: Antifungal activity against clinical isolates of Candida albicans 2323 by broth microdilution assay; procedure, shortened: as §1
Candida albicans [6] = test: Antifungal activity against clinical isolates of Candida albicans 2779 by broth microdilution assay; procedure, shortened: as §1
Candida albicans [7] = test: Antifungal activity against Candida albicans ATCC 10261 by broth microdilution assay; procedure, shortened: as §1

MIC (Candida tropicalis [1]) [µg/mL]	MIC (Candida tropicalis [2]) [µg/mL]	MIC (Candida tropicalis [3]) [µg/mL]	MIC (Candida albicans [4]) [µg/mL]	MIC (Candida albicans [5]) [µg/mL]	MIC (Candida albicans [6]) [µg/mL]	MIC (Candida albicans [7]) [µg/mL]	SMILES
> 1000	> 1000	> 1000	> 1000	> 1000	> 1000	> 1000	CCc1ccnc(-c2nccn2Cc2nnc(-c3ccccc3N)o2)c1
> 1000	> 1000	> 1000	> 1000	> 1000	> 1000	> 1000	CCc1ccnc(-c2nccn2Cc2nnc(-c3ccc(Cl)cc3)o2)c1
